According to ChEMBL document CHEMBL4330170, “Acidiphilamides A-E, Modified Peptides as Autophagy Inhibitors from an Acidophilic Actinobacterium, Streptacidiphilus rugosus” (J Nat Prod, 2019):
Blank lines part the entries; values can stand above or below the compound they belong to. Active and inactive are the calls of the source. The calls are words filed in the database; no cut-off is given here. Non-standard residues stand in square brackets, D forms with d. Residues, ends and D or L forms follow the SMILES beside them. *: point of attachment. Phe(ol) = N[C@H](CO)Cc1ccccc1; Isovaleryl = CC(C)CC(=O)*; Propionyl = CCC(=O)*; Butyryl = CCCC(=O)*

Legend:
HeLa [1] = experiment: Inhibition of autophagic flux in human HeLa cells assessed as increase in LC3-2 level at 100 to 200 uM after 4 to 12 hrs by immunoblot analysis; type: functional, cell-based
Summary of the method: (§1)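 HeLa cells grown in DMEM with 10% FBS, 2 mM glutamine and penicillin/streptomycin, preincubated overnight, then exposed to compound at the indicated final concentrations for 4, 8 or 12 h. Whole-cell RIPA lysates run on SDS-PAGE, transferred to PVDF, blocked in 5% nonfat milk, probed with anti-LC3, anti-SQSTM1, anti-Ub, anti-α3 or anti-β-actin, HRP secondary, ECL detection.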

HeLa [2] = experiment: Effect on p62/SQSTM1 protein expression in human HeLa cells at 100 to 200 uM after 4 to 12 hrs by immunoblot analysis; type: functional, cell-based; summary of the method: as §1
HeLa [3] = experiment: Effect on polyubiquitin conjugate protein expression in human HeLa cells at 100 to 200 uM after 4 to 12 hrs by immunoblot analysis; type: functional, cell-based; summary of the method: as §1
HeLa [4] = experiment: Inhibition of autophagic flux in human HeLa cells assessed as reduction in autolysosome formation by measuring increase in LC3-2 level at 200 uM after 8 hrs in presence of BafA1 by immunoblot analysis; type: functional, cell-based
Summary of the method: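 HeLa cells grown in normal DMEM to >90% confluence, washed with PBS, then cotreated for 8 h with compound (200 μM) plus bafilomycin A1 (100 nM) in DMEM, or under amino acid depletion in EBSS. Whole-cell RIPA lysates immunoblotted (SDS-PAGE, PVDF, milk block, HRP secondary, ECL); β-actin loading control.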

HeLa [5] = experiment: Inhibition of autophagic flux in human HeLa cells assessed as increase in LC3-2 level at 100 to 200 uM after 4 to 12 hrs by immunoblot analysis
HeLa [6] = experiment: Effect on proteasome subunit alpha-3 protein expression in human HeLa cells at 100 to 200 uM after 4 to 12 hrs by immunoblot analysis; type: functional, cell-based; summary of the method: as §1
HeLa [7] = experiment: Inhibition of autophagic flux in human HeLa cells assessed as increase in LC3-2 level after 4 to 12 hrs by immunoblot analysis; type: functional, cell-based; summary of the method: as §1
[8] = target: 26S proteasome (Homo sapiens) (UniProt Q99460+P49721+P20618+P28074+P28062+P28065+P28072+O00487+P25786+P25787+P25788+P25789+P28066+P60900+O14818+Q8TAA3+P40306+A5LHX3+P49720+P28070+Q99436+Q16186+P35998+P62191+P43686+P62333+P17980+P62195+Q13200+O43242+O00232+O00231+Q15008+P51665+Q9UNM6+P55036+P48556+P60896); experiment: Inhibition of human 26S proteasome using suc-LLVY-AMC as substrate up to 40 mins by fluorescence assay; type: protein-complex assay
Summary of the method: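 Purified human 26S proteasomes incubated with compound and fluorogenic substrate suc-LLVY-AMC. Substrate hydrolysis followed as AMC fluorescence (RFU) over time.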

HeLa [9] = experiment: Inhibition of autophagic flux in human HeLa cells assessed as DQ-BSA quenching at 200 uM after 4 hrs by DAPI staining based fluorescence microscopic method; type: functional, cell-based
Summary of the method: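 HeLa cells on glass coverslips loaded with self-quenching BODIPY–BSA (DQ-BSA, 10 μg/mL) for 1 h, PBS-washed, then exposed to DMSO, EBSS or compound (200 μM) for 4 h. Fixed in 4% paraformaldehyde/PBS 15 min, mounted with DAPI-containing medium. Dequenched DQ-BSA puncta in autolysosomes imaged by fluorescence microscopy.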

SMILES: CC[C@H](C)[C@H](NC(=O)[C@H](Cc1ccc(O)cc1)NC(=O)CC(C)C)C(=O)N[C@H](CO)CCSC
LC3-II increase (active/not active) (HeLa [1]): inactive

inhibition [8]: inactive
SMILES: CCCC(=O)N[C@@H](Cc1ccccc1)C(=O)N[C@H](C(=O)N[C@H](CO)Cc1ccccc1)[C@@H](C)CC (Butyryl-Phe-Ile-[Phe(ol)])
Activity (HeLa [2]): inactive | Activity (HeLa [3]): inactive | inhibition (HeLa [4]): inactive | inhibition (HeLa [5]): Active | Activity (HeLa [6]): inactive | inhibition (HeLa [7]): Dose-dependent effect | inhibition (HeLa [9]): Active

SMILES: CC[C@H](C)[C@H](NC(=O)[C@H](Cc1ccccc1)NC(=O)CC(C)C)C(=O)N[C@H](CO)Cc1ccccc1 (Isovaleryl-Phe-Ile-[Phe(ol)])
LC3-II increase (active/not active) (HeLa [1]): inactive

inhibition [8]: inactive
SMILES: CC(C)CC(=O)N[C@@H](Cc1ccccc1)C(=O)N[C@H](C(=O)N[C@H](CO)Cc1ccccc1)C(C)C (Isovaleryl-Phe-Val-[Phe(ol)])
Activity (HeLa [2]): inactive | Activity (HeLa [3]): inactive | inhibition (HeLa [4]): inactive | inhibition (HeLa [5]): Active | Activity (HeLa [6]): inactive | inhibition (HeLa [7]): Dose-dependent effect | inhibition (HeLa [9]): Active

SMILES: CC[C@H](C)[C@H](NC(=O)[C@H](Cc1ccc(O)cc1)NC(=O)CC(C)C)C(=O)N[C@H](CO)Cc1ccccc1 (Isovaleryl-Tyr-Ile-[Phe(ol)])
LC3-II increase (active/not active) (HeLa [1]): inactive

SMILES: CC(C)CC(=O)N[C@@H](Cc1ccc(O)cc1)C(=O)N[C@H](C(=O)N[C@H](CO)Cc1ccccc1)C(C)C (Isovaleryl-Tyr-Val-[Phe(ol)])
LC3-II increase (active/not active) (HeLa [1]): inactive

SMILES: CCC(=O)N[C@@H](Cc1ccc(O)cc1)C(=O)N[C@H](C(=O)N[C@H](CO)Cc1ccccc1)[C@@H](C)CC (Propionyl-Tyr-Ile-[Phe(ol)])
LC3-II increase (active/not active) (HeLa [1]): inactive
